Measured values reported in ChEMBL document CHEMBL4765236, “Insights into the Antimicrobial Activity and Cytotoxicity of Engineered α-Helical Peptide Amphiphiles” (J Med Chem, 2016).
Active and inactive are the calls of the source. The rule behind the calls is not given here.

Experiments:
[1] = test system: Escherichia coli; test: Induction of morphological changes in Escherichia coli O157:H7 CICC 21530 assessed as membrane blebbing at 1 times MIC after 60 mins by SEM analysis; format: functional, organism-based
[2] = test system: Cell membrane; test: Induction of cell membrane disruption in Staphylococcus aureus ATCC 29213 assessed as spread of fluorescent signal across membrane surface at 1 times MIC in presence of FITC-labelled compound after 30 mins by confocal laser-scanning microscope analysis; format: subcellular
[3] = test system: HepG2; test: Induction of apoptosis in human HepG2 cells assessed as nuclear fragmentation at 32 uM measured after 8 hrs by DAPI staining based confocal microscopy; format: functional, cell-based
How it was run: (§1)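 HepG2 cells treated with 32 µM peptide for 2, 4 or 8 h and stained with DAPI. Nuclear morphology imaged by confocal microscopy, with untreated cells as control.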

[4] = test system: HepG2; test: Induction of cell cycle arrest in human HepG2 cells assessed as accumulation at G2/M phase at 32 uM incubated for 24 hrs by annexin-V/FITC staining-based FACS flow cytometry analysis (reference value: 28.75 %); format: functional
[5] = test system: Escherichia coli; test: Induction of morphological changes in Escherichia coli O157:H7 CICC 21530 assessed as membrane stunting at 1 times MIC after 60 mins by SEM analysis; format: functional, organism-based
[6] = test system: Staphylococcus aureus; test: Induction of morphological changes in Staphylococcus aureus ATCC 29213 assessed as membrane destruction at 1 times MIC after 60 mins by SEM analysis; format: functional, organism-based
How it was run: (§2)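 S. aureus grown to exponential phase in MHB at 37 °C with shaking at 220 rpm. Cells washed twice in PBS, resuspended to OD600 0.2, then exposed to peptide at 1× MIC for 60 min at 37 °C; untreated cells served as control. Cells were pelleted, PBS-washed, fixed overnight in 2.5% glutaraldehyde at 4 °C, dehydrated through graded ethanol then tert-butanol, and imaged by SEM.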

[7] = test system: HepG2; test: Induction of morphological changes in human HepG2 cells assessed as cell disruption at 32 uM after 24 hrs by SEM analysis; format: functional, cell-based
[8] = test system: HepG2; test: Induction of cell cycle arrest in human HepG2 cells assessed as accumulation at sub-G1 phase at 32 uM incubated for 24 hrs by annexin-V/FITC staining-based FACS flow cytometry analysis (reference value: 0.07%); format: functional
[9] = test system: HepG2; test: Induction of cell cycle arrest in human HepG2 cells assessed as accumulation at S phase at 64 uM incubated for 24 hrs by annexin-V/FITC staining-based FACS flow cytometry analysis (reference value: 20.51 %); format: functional
[10] = test system: HepG2; test: Induction of cell cycle arrest in human HepG2 cells assessed as accumulation at Go/G1 phase at 32 uM incubated for 24 hrs by annexin-V/FITC staining-based FACS flow cytometry analysis (reference value: 54.61 %); format: functional
[11] = test system: Escherichia coli; test: Induction of morphological changes in Escherichia coli O157:H7 CICC 21530 assessed as membrane destruction at 1 times MIC after 60 mins by SEM analysis; format: functional, organism-based
[12] = test system: HepG2; test: Induction of apoptosis in human HepG2 cells assessed as nuclei condensation at 32 uM incubated for 2 to 4 hrs by DAPI-staining based confocal microscopy analysis; format: functional, cell-based; details: time 2-4 hrs; how it was run: as §1
[13] = test system: HepG2; test: Induction of cell cycle arrest in human HepG2 cells assessed as accumulation at Go/G1 phase at 64 uM incubated for 24 hrs by annexin-V/FITC staining-based FACS flow cytometry analysis (reference value: 54.61 %); format: functional
[14] = test system: Cell membrane; test: Induction of cell membrane disruption in Escherichia coli O157:H7 CICC 21530 assessed as propidium iodide-positive cells at 1 times MIC measured after 30 mins by flow cytometry analysis (reference value: 5.7 %); format: subcellular
[15] = test system: HepG2; test: Induction of morphological changes in human HepG2 cells assessed as appearance of crimped boundaries at 32 uM after 24 hrs by SEM analysis; format: functional, cell-based
[16] = test system: Cell membrane; test: Induction of cell membrane disruption in Escherichia coli O157:H7 CICC 21530 assessed as propidium iodide-positive cells measured after 30 mins by flow cytometry analysis; format: subcellular
[17] = test system: Cell membrane; test: Induction of cell membrane disruption in Escherichia coli O157:H7 CICC 21530 assessed as propidium iodide-positive cells at 2 times MIC measured after 30 mins by flow cytometry analysis (reference value: 5.7 %); format: subcellular
[18] = test system: Lipopolysaccharide (LPS); test: Displacement of BODIPYTM-TR-cadaverine from Escherichia coli O111:B4 LPS by fluorescence spectroscopic analysis; details: dose 0.25-4 µM
How it was run: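 LPS-binding dye displacement: LPS (25 µg/mL) and BODIPY-TR-cadaverine (2.5 µg/mL) in tris buffer pH 7.4. An equal volume of peptide solution was added and the rise in fluorescence was recorded at excitation 580 nm and emission 620 nm. Melittin served as positive control. Each test was run independently in triplicate.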

[19] = test system: Staphylococcus aureus; test: Induction of morphological changes in Staphylococcus aureus ATCC 29213 assessed as membrane blebbing at 1 times MIC after 60 mins by SEM analysis; format: functional, organism-based; how it was run: as §2
[20] = test system: Cell membrane; test: Induction of cell membrane disruption in Escherichia coli O157:H7 CICC 21530 assessed as propidium iodide-positive cells at 0.5 times MIC measured after 30 mins by flow cytometry analysis (reference value: 5.7 %); format: subcellular
[21] = test system: RAW264.7; test: Antiinflammatory activity against mouse RAW264.7 cells assessed as inhibition of LPS-induced TNF-alpha production at 4 uM measured after 24 hrs by […] ELISA; format: functional, cell-based
How it was run: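 RAW264.7 cells plated at 1-2 × 10^5 cells/mL and stimulated with 500 ng/mL LPS with or without peptide (0.5-64 µM) for 24 h at 37 °C. Controls were untreated cells and LPS alone. TNF-α in the supernatant measured by ELISA. NO measured by Griess reagent (1% sulfanilamide, 0.1% naphthylethylenediamine, 5% phosphoric acid).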

[22] = test system: HepG2; test: Induction of morphological changes in human HepG2 cells assessed as decrease in adhesive monolayer at 32 uM after 24 hrs by inverted microscope analysis; format: functional, cell-based
[23] = test system: Staphylococcus aureus; test: Induction of morphological changes in Staphylococcus aureus ATCC 29213 assessed as membrane creeping at 1 times MIC after 60 mins by SEM analysis; format: functional, organism-based; how it was run: as §2
[24] = test system: Staphylococcus aureus; test: Induction of morphological changes in Staphylococcus aureus ATCC 29213 assessed as membrane stunting at 1 times MIC after 60 mins by SEM analysis; format: functional, organism-based; how it was run: as §2
[25] = test system: HepG2; test: Induction of cell cycle arrest in human HepG2 cells assessed as accumulation at sub-G1 phase at 64 uM incubated for 24 hrs by annexin-V/FITC staining-based FACS flow cytometry analysis (reference value: 0.07%); format: functional
[26] = Drug localization in cell membrane of human HepG2 cells assessed as green fluorescent signal in presence of FITC-labelled peptide at 32 uM measured up to 8 hrs by DAPI staining based confocal microscopy; format: ADME, cell membranes; details: hepg2, 8 h
How it was run: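 HepG2 cells incubated with FITC-labelled peptide at 32 µM. Fluorescence distribution imaged by confocal laser-scanning microscopy at intervals (1, 4 and 8 h).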

[27] = test system: Escherichia coli; test: Induction of morphological changes in Escherichia coli O157:H7 CICC 21530 assessed as intracellular changes at 1 times MIC after 60 mins by TEM analysis; format: functional, organism-based
[28] = test system: Staphylococcus aureus; test: Induction of morphological changes in Staphylococcus aureus ATCC 29213 assessed as intracellular changes at 1 times MIC after 60 mins by TEM analysis; format: functional, organism-based

| Substance | Activity [1] | Activity [4] [%] | Activity [5] | Activity [6] | Activity [8] [%] | Activity [9] [%] | Activity [10] [%] | Activity [11] | Activity [13] [%] | Activity [14] [%] | Activity [16] | Activity [17] [%] | Activity [19] | Activity [20] [%] | Activity [23] | Activity [24] | Activity [25] [%] | also measured |
| --- | --- | --- | --- | --- | --- | --- | --- | --- | --- | --- | --- | --- | --- | --- | --- | --- | --- | --- |
| H-WLRAFRRLVRRLARGLRR-NH2 | Active | 21.23 | Active | Active | 24.8 | 11.48 | 21.35 | Active | 5.83 | 91.1 | Dose-dependent effect | 98 | Active | 78.9 | Active | Active | 77.66 | Activity [2]: Active; Activity [3]: Active; Activity [7]: Active; Activity [12]: Active; Activity [15]: Active; Activity [18]: Active; Activity [21]: Active; Activity [22]: Active; Drug uptake [26]: Active |
| H-WGEAFSAGVHRLANGGNG-NH2 | Active | 29.33 | Active | Active | 1.06 | 31.61 | 52.45 | Active | 34.77 | 22.9 | Dose-dependent effect | 27.7 | Active | 14.3 | Active | Active | 2.26 | Activity [27]: Active; Activity [28]: Active |
